These results are taken from ChEMBL document CHEMBL1142652, “5-(2-aminoethyl)dibenzo[c,h][1,6]naphthyridin-6-ones: variation of n-alkyl substituents modulates sensitivity to efflux transporters associated with multidrug resistance” (J Med Chem, 2005).

The subject of one test is P388. Put plainly: Inhibitory concentration against P388 cell line in mouse leukemia was determine. The format is functional, cell-based. In a few lines:
(§1)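 MTT microtiter tetrazolium assay. Cells exposed continuously for 4 days to varying drug concentrations, MTT read at the end of day 4. An untreated control ran in each assay. IC50 taken; each assay done at least twice in six replicate wells. Sources: RPMI 8402 human lymphoblasts and CPT-resistant CPT-K5; P388 mouse leukemia and CPT-resistant TOP1-deficient P388/CPT45; KB3-1 with KBV-1 (MDR1) and KBH5.0 (BCRP, selected stepwise against Hoechst 33342).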

The test system of test [1] is RPMI 8402. Put plainly: Inhibitory concentration against lymphoblast RPMI 8402 cell line was determined. The format is functional, cell-based. The settings on record: Homo sapiens. In a few lines: as §1
The test system of test [2] is RPMI 8402. Put plainly: Cytotoxicity against camptothecin-resistant RPMI 8402. The class given is functional, cell-based. The conditions noted are these: Homo sapiens. In a few lines:
as §1

Test [3] can be described thus: Inhibitory concentration against KB/V-1 cells overexpress MDR1. The class given is functional, cell-based. The conditions noted are these: Homo sapiens. The method, boiled down:
as §1

A short description of test [4]: Inhibitory concentration against camptothecin-resistant variant of P388 cell line was determined. The class given is functional, cell-based, Mus musculus. In a few lines: as §1
Test [5] relates to KB 3-1. Put plainly: Inhibitory concentration against KB3-1 cell line was determined. The class given is functional, cell-based. The settings on record: Homo sapiens. The method, boiled down:
as §1

Test [6] concerns KB 3-1. Put plainly: Inhibitory concentration against KBH5.0 cells overexpress BCRP. The format is functional, cell-based. The settings on record: Homo sapiens, KBH5.0 cell. In a few lines:
as §1

Test [7] deals with T1, DNA topoisomerase 1 (Homo sapiens) (UniProt P11387).
T1 sequence (whole entry): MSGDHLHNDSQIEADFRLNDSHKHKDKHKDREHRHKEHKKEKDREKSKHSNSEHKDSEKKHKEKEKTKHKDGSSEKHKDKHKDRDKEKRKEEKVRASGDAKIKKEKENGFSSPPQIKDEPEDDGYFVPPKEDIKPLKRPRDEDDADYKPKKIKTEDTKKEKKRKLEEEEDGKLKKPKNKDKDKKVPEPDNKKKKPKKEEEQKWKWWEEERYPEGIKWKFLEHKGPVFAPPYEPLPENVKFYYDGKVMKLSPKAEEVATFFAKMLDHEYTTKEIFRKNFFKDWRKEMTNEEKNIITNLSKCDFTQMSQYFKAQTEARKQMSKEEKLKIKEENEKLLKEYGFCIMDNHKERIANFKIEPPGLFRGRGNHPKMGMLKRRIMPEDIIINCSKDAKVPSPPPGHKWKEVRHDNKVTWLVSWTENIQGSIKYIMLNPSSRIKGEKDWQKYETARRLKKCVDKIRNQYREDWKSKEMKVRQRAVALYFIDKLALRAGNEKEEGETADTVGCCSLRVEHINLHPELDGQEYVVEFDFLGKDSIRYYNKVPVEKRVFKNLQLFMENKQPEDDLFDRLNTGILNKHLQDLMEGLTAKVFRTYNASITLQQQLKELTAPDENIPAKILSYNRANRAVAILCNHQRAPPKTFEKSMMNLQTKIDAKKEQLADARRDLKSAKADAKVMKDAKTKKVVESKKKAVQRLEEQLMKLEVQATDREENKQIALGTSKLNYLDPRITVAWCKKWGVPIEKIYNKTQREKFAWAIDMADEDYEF
Put plainly: Relative topoisomerase I-mediated plasmid DNA cleavage compared to topotecan. The class given is functional. In a few lines: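 Recombinant human topoisomerase I (T7-expressed in E. coli as a fusion protein). End-labeled plasmid YepG, CsCl-purified, incubated with drug and enzyme 30 min at 37 °C. Gel autoradiograms, typically 24 h exposure. Value is REC: concentration relative to topotecan (set at 1.0) that gives the same cleavage.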

SMILES strings stand for the structures. pIC50: −log10 of the molar value.

Take `COc1cc2c(=O)n(CCNC(C)(C)C)c3c4cc5c(cc4ncc3c2cc1OC)OCO5`: the pIC50 in the test on P388 was 8.70; in the test with RPMI 8402 [1], 8.70; in the test on RPMI 8402 [2], 6.66; in test [3], 7.80; in test [4], 7.43; in the test on KB 3-1 [5], 8.52. This compound also showed a pIC50 in the test on KB 3-1 [6] of 8.22. The Activity in test [7] worked out at 0.1.
On to `CCNCCn1c(=O)c2cc(OC)c(OC)cc2c2cnc3cc4c(cc3c21)OCO4`, for which the pIC50 is 9.15 in the test on P388; 8.70 in the test on RPMI 8402 [1]; 6.77 in the test with RPMI 8402 [2]; 7.80 in test [3]; 7.52 in test [4]; 9.00 in the test on KB 3-1 [5]. Also, the pIC50 with KB 3-1 [6] was 8.30. In addition, in test [7], the Activity is 0.1.
`CCN(CCn1c(=O)c2cc(OC)c(OC)cc2c2cnc3cc4c(cc3c21)OCO4)Cc1ccccc1`: the pIC50 is 7.30 in the test with P388; 7.11 in the test on RPMI 8402 [1]; 5.12 in the test with RPMI 8402 [2]; 6.40 in test [3]; 6.44 in test [4]; 6.74 with KB 3-1 [5]. The same compound had a pIC50 in the test on KB 3-1 [6] of 6.48. Moreover, the Activity in test [7] is 12.3.
On to `COc1cc2c(=O)n(CCN(Cc3ccccc3)C(C)(C)C)c3c4cc5c(cc4ncc3c2cc1OC)OCO5`, for which the pIC50 is 6.70 with P388; 6.07 in the test on RPMI 8402 [1]; 5.24 in the test with RPMI 8402 [2]; 5.60 in test [3]; 5.73 in test [4]; 6.72 with KB 3-1 [5]. For the same compound, the pIC50 in the test on KB 3-1 [6] is 6.30. The same compound returned an Activity in test [7] above 1000.

One may read the pIC50 as −log10 of the IC50, conventionally taken in molar units. Read a low pIC50 as a high IC50.
